{"data": "Experimental data gathered from unrelated publications", "note": "Compare with care: the assays were run in different laboratories."}
{"Compound": "C=CS(=O)(=O)c1ccc(Nc2nc(OCC3CCCCC3)c3nc[nH]c3n2)cc1", "host": "male BALB/c mouse", "matrix": "plasma", "route": "intravenous", "dose": "20 mg/kg", "notes": "single dose", "measurement": "Cmax", "value": "534 ng/mL"}
{"Compound": "NC(=S)NN=Cc1ncccc1N", "host": "human", "matrix": "plasma", "route": "oral", "dose": "100 mg", "measurement": "Vd/F", "value": "205 L"}
{"Compound": "CCN1CCN(Cc2ccc(NC(=O)c3ccc(C)c(NC(=O)c4cncc(-c5cccs5)c4)c3)cc2C(F)(F)F)CC1", "host": "mouse", "matrix": "plasma", "route": "intraperitoneal", "dose": "15 mg/kg", "notes": "single dose", "measurement": "Cmax", "value": "582 ng/mL"}
{"Compound": "CNC(=O)n1ccc2cc(Oc3ccnc(NC(=O)c4ccc(C5CCN(CCO)CC5)cc4)c3)c(OCCOC)cc21", "host": "human", "matrix": "plasma", "route": "oral", "dose": "35 mg", "notes": "single dose, fed, healthy volunteers", "measurement": "Vd/F", "value": "14300 L"}
{"Compound": "CC(=O)O[C@@]12CO[C@@H]1C[C@H](O)[C@@]1(C)C(=O)[C@H](O)C3=C(C)[C@@H](OC(=O)[C@H](O)[C@@H](NC(=O)OC(C)(C)C)c4ccccc4)C[C@@](O)([C@@H](OC(=O)c4ccccc4)[C@H]21)C3(C)C", "host": "male Kunming mouse", "matrix": "liver", "route": "oral", "dose": "20 mg/kg", "measurement": "Cmax", "value": "18.9 ng/g"}
{"Compound": "Nc1ncn([C@H]2C[C@H](O)[C@@H](CO)O2)c(=O)n1", "host": "female C57BL/6 mouse", "matrix": "plasma", "route": "intravenous", "dose": "0.4 mg/kg", "measurement": "Cmax", "value": "319 ng/mL"}
{"Compound": "CC[C@H](C)CCCCC(=O)N[C@@H](CCN)C(=O)N[C@H](C(=O)N[C@@H](CCN)C(=O)N[C@H]1CCNC(=O)[C@H]([C@@H](C)O)NC(=O)[C@H](CCN)NC(=O)[C@H](CCN)NC(=O)[C@H](CC(C)C)NC(=O)[C@@H](Cc2ccccc2)NC(=O)[C@H](CCN)NC1=O)[C@@H](C)O", "host": "human", "matrix": "plasma", "route": "intravenous", "dose": "0.75 mg/kg", "notes": "single dose, infusion", "measurement": "Vd", "value": "20.2 L"}
{"Compound": "Cc1ccc(C(=O)Nc2ccc(CN3CCN(C)CC3)c(C(F)(F)F)c2)cc1C#Cc1cnc2[nH]ncc2c1", "host": "human", "matrix": "plasma", "route": "oral", "dose": "40 mg", "notes": "single dose, healthy volunteers", "measurement": "Vd/F", "value": "5370 L"}
{"Compound": "Cn1cc(Nc2nc(N)nc(-c3cccc(-n4ccc5cc(C6CC6)cc(F)c5c4=O)c3CO)n2)cn1", "host": "human", "matrix": "plasma", "route": "oral", "dose": "300 mg", "notes": "single dose, fasted", "measurement": "Vd/F", "value": "422 L"}
{"Compound": "Cl.[2H]C([2H])([2H])CC(=O)c1cnc(NC(=O)C2CC2)cc1Nc1cccc(-c2ncn(C([2H])([2H])[2H])n2)c1OC", "host": "human", "matrix": "plasma", "route": "oral", "dose": "20 mg", "notes": "multiple doses, once daily, fasted", "measurement": "Vd/F", "value": "240 L"}
